High-throughput results (PubChem BioAssay)
FID counter = displaces DNA intercalator in HCV helicase counter-screen. DNA fluorescent intercalator displacement, fluorescence. inhibition, % at 7.9 µM. actives 0.17% (n = 290,000). AID 1845; in the data active = inhibition above about 37%;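 note: higher means more ethidium bromide displaced from hairpin DNA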
TRPC4 inh = blocks the mouse TRPC4 cation channel; HEK293 TRPC4beta/mu-opioid, DAMGO-evoked Fluo4 calcium flux; active compounds read low; Q9QUQ5; actives 0.39% (n = 300,000); B-score at 10 µM;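 active = B-score over 3 SD under the library average, no early fluorescence shift, positive overall ratio signal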
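Material: HEK293 cells with stable TRPC4beta plus mu-opioid receptor expression / Probe or stimulus: DAMGO in two steps, submaximal then maximal / Compound: single concentration per test compound / Technique: kinetic Fluo4 fluorescence imaging of calcium influx / Read-out: per-well B score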
TRPC6 inhibitor = mouse TRPC6 channel inhibition. actives 1.1% (n = 310,000). HEK293-TRPC6, membrane potential dye, ACh-evoked depolarization; active compounds read low. B-score at 10 µM. Q61143;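 active = B-score under library mean minus 3 SD, initial fluorescence not abnormally high, positive integrated signal ratio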;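 note: B-score derived from integrated fluorescence ratio over the kinetic read; more negative B-score means stronger inhibition of depolarization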
Target sequence (Q61143 whole entry, looked up): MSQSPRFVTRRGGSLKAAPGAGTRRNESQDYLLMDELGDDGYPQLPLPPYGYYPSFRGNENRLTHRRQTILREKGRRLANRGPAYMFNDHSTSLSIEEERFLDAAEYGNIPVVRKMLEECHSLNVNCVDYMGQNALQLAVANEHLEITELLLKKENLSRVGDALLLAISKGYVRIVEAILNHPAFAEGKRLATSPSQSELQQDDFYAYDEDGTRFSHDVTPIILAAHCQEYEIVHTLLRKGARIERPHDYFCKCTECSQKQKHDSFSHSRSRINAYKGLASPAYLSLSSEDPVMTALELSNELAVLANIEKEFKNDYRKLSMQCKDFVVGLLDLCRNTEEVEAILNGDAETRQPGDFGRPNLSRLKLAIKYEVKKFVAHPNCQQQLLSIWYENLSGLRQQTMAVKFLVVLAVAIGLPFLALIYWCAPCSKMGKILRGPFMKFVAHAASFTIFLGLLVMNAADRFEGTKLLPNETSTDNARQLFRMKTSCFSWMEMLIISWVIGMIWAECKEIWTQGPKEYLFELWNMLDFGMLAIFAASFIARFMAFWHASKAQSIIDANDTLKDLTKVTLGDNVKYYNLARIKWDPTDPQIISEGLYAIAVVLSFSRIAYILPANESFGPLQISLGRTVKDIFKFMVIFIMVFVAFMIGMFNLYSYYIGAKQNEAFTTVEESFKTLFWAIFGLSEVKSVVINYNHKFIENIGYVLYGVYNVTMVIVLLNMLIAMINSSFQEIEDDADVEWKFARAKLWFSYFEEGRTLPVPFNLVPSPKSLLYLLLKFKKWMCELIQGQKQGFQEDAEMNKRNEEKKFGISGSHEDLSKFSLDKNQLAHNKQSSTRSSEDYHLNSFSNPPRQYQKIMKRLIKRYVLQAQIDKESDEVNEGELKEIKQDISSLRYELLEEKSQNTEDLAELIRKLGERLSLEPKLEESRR
TRPC6 activator = activators of mouse TRPC6 channel; Q61143; HEK293-TRPC6 membrane potential dye fluorescence; active compounds read high; B-score at 10 µM; actives 0.13% (n = 310,000); AID 2550;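 active = B-score of the integrated fluorescence ratio above library mean plus 3 SD, and starting fluorescence ratio within library mean plus 5 SD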;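 note: higher score means more depolarization so channel activation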
TRPC4 potent = allosterically enhances the mouse TRPC4 cation channel. AID 2227. HEK293 TRPC4beta/mu-opioid, DAMGO EC20, Fluo-4 Ca2+ flux; active compounds read high. B-score at 10 µM. Q9QUQ5. actives 0.42% (n = 310,000);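 active = B-score of calcium response area above 5 SD of library B-scores, with initial fluorescence ratio within 5 SD of library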
TRPC4 agonist = TRPC4 (mouse) channel activation; Q9QUQ5; HEK293 TRPC4beta/mu-opioid, Fluo4 calcium fluorescence; active compounds read high; B-score at 10 µM; actives 0.49% (n = 310,000); AID 2237;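 active = B-score above 5 SD of library B-scores, and initial fluorescence ratio not above library mean plus 5 SD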;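 note: positive B-score marks a calcium rise read as TRPC4 activation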
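Technique: kinetic Fluo4 calcium fluorescence; Test system: TRPC4beta and mu-opioid receptor HEK293 stable cells; Measure: B-scored integrated calcium fluorescence ratio; Benchmarks: low control buffer alone, high control maximal DAMGO; Schedule: 45 min room-temperature Fluo4 loading, 110 s read.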
TRPC4 spec 2 = second selectivity test of TRPC6 inhibitors: effect on mouse TRPC4; shares compounds with TRPC6 inhibitor; HEK293 TRPC4/MOR, membrane potential dye fluorescence; channel activated by saturating DAMGO dose; inhibition, % at 10 µM; actives 42% (n = 920);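 active = compounds whose fluorescence signal differed from control wells by over 3 SD, either direction, in both duplicate plates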
TRPC4 spec = selectivity of TRPC6 inhibitors: effect on mouse TRPC4 | shares compounds with TRPC6 inhibitor | HEK293 TRPC4/mu-opioid, membrane potential fluorescence | activity change, negative = inhibition, % at 10 µM | actives 61% (n = 920);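 active = rise or fall in signal beyond 3 SD of buffer-only wells in both replicate plates, either sign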;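 note: integrated kinetic ratio of fluorescence range over baseline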
HEK293 MPD ctr 2-1 = parental HEK293 nonspecific activity of TRPC6 inhibitors, second screen | shares compounds with TRPC6 inhibitor | parental HEK293 membrane potential dye fluorescence; maximal acetylcholine challenge after compound addition | signal change vs control, % at 10 µM | actives 31% (n = 920);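 active = membrane potential signal moving either way by over 3 SD of the maximum-effect control, in both duplicate plates, meaning non-specific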
HEK293 MPD ctr-1 = parental HEK293 nonspecific activity of TRPC6 inhibitors. shares compounds with TRPC6 inhibitor. parental HEK293 membrane potential dye fluorescence. membrane potential signal change, % at 10 µM. actives 60% (n = 920). AID 2780;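 active = membrane potential signal shifting up or down by more than 3 SD of buffer-only wells, on both duplicate plates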
HEK293 MPD ctr-2 = checks TRPC6 modulator effects in parental HEK293 cells; membrane potential signal change, % at 10 µM; shares compounds with TRPC6 inhibitor; actives 51% (n = 2,400); AID 488924; membrane potential dye fluorescence;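 active = membrane potential signal moves up or down beyond 5 SD from buffer-only wells, on both duplicate plates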
HEK293 MPD ctr 2-2 = second check of TRPC6 modulator effects in parental HEK293 cells; shares compounds with TRPC6 inhibitor; membrane potential dye fluorescence; after compound, maximal acetylcholine stimulation; inhibition, % at 10 µM; actives 14% (n = 2,400); AID 488926;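 active = membrane potential signal drops by more than 5 SD from the mean control signal, in both duplicate plates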
TRPC4/MOR mod = tests whether TRPC6 modulators also affect mouse TRPC4 | HEK293 TRPC4/mu-opioid, membrane potential fluorescence | AID 488927 | percent change from control (negative = decrease, positive = increase), % at 10 µM | actives 69% (n = 2,400) | shares compounds with TRPC6 inhibitor;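 active = membrane potential signal moved up or down beyond 5 SD of buffer control wells, in both duplicate plates, actives on both sides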
TRPC4 ctr inh 2 = second selectivity test of TRPC6 modulators against mouse TRPC4; HEK293 TRPC4/mu-opioid, membrane potential dye fluorescence; stimulated with maximal-effect DAMGO; shares compounds with TRPC6 inhibitor; actives 55% (n = 2,400); inhibition, % at 10 µM;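 active = drop in membrane potential signal beyond 5 SD of the control wells in both duplicate plates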;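 note: TRPC4 counter screen for TRPC6 hits run under conditions tuned for TRPC6 not TRPC4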
TRPC6 inh conf = confirmation of mouse TRPC6 inhibitors; actives 43% (n = 3,300); shares compounds with TRPC6 inhibitor; inhibition, % at 10 µM; HEK293-TRPC6, membrane potential dye, ACh-evoked depolarization;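 active = fluorescence ratio falls more than 5 SD below the full-stimulation control mean, in both duplicate runs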;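 note: integrated fluorescence ratio of peak minus minimum over baseline after agonist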
TRPC6 act confirm = mouse TRPC6 activator confirmation; shares compounds with TRPC6 inhibitor; HEK293-TRPC6 membrane potential dye fluorescence, FDSS; actives 11% (n = 2,800); activation, % at 10 µM; AID 488961;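 active = ratio signal rise beyond 5 SD above unstimulated control wells' mean, seen in both duplicate runs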
Each line names hits and unclear results; the compound was inactive in the other large screens (follow-up assays come after a bar, where shown). Shown are actives, neighbours in structure and some others; about 2.3% of the full set was active somewhere.

CN1CCN(C(=O)C23CC4CC(CC(C4)C2)C3)CC1	none
Cc1cccn2c(=O)c3cc(C(=O)NC4CCCCC4)c(=N)n(CCN4CCOCC4)c3nc12	none
NCCSc1c(-c2ccccc2)[nH]c2ccccc12	TRPC6 inhibitor -5.3 | HEK293 MPD ctr-2 inactive | HEK293 MPD ctr 2-2 inactive | TRPC4/MOR mod inactive | TRPC4 ctr inh 2 57% | TRPC6 inh conf 52% | TRPC6 act confirm inactive
O=C1C2CSCN2C(=O)CN1CCCN1CCN(C(c2ccccc2)c2ccccc2)CC1 (configuration not stated)	TRPC6 inhibitor -5.3 | HEK293 MPD ctr-2 82% | HEK293 MPD ctr 2-2 inactive | TRPC4/MOR mod 11% | TRPC4 ctr inh 2 39% | TRPC6 inh conf 45%
NC(=O)C1CCN(C2=C(NS(=O)(=O)c3ccc(Cl)cc3)C(=O)c3ccccc3C2=O)CC1	none
Cc1cc(C)cc(NC(=O)c2cccc(C(=O)Nc3cc(C)cc(C)c3)n2)c1	none
Cc1cnc(NC(=O)C2CC(=O)N(c3cccc(Cl)c3)C2)s1 (configuration not stated)	none
O=C(Cc1c(Cl)cccc1Cl)Nc1ccc(S(=O)(=O)Nc2ncccn2)cc1	none
COC(=O)c1c(NC(=O)C2C3C=CC(CC3)C2C(=O)O)sc(C)c1C (configuration not stated)	none
N#C/C(=C/c1ccc(N2CCOCC2)o1)c1ccc(Br)cc1	TRPC6 activator 25 | HEK293 MPD ctr-2 568% | HEK293 MPD ctr 2-2 inactive | TRPC4/MOR mod 152% | TRPC4 ctr inh 2 inactive | TRPC6 inh conf inactive | TRPC6 act confirm 116%
Cc1ccccc1N1CCN(C2CCCN(C(=O)CCC3(C)CC3)C2)CC1 (configuration not stated)	none
Cc1ccccc1C(=O)NC1CC2CCCC(C1)N2C(=O)Nc1ccccc1 (configuration not stated)	none
Cc1ccc(C)c2c1N(Cc1ccccc1)C(=O)C21OCCO1	none
O=C(CCCC(=O)c1ccc(F)cc1)c1ccc(F)cc1	none
NCCSc1c(-c2ccc(F)cc2)[nH]c2ccccc12	TRPC6 inhibitor -6 | HEK293 MPD ctr-2 inactive | HEK293 MPD ctr 2-2 inactive | TRPC4/MOR mod inactive | TRPC4 ctr inh 2 83% | TRPC6 inh conf 77% | TRPC6 act confirm inactive
Cc1cccc(C(=O)N[C@H](C(=O)NCCc2ccc(S(N)(=O)=O)cc2)C(C)C)c1	none
CCCN1C2CCCC1CC(NC(=O)Nc1cccc(C(C)=O)c1)C2 (configuration not stated)	TRPC6 inhibitor -6.12 | HEK293 MPD ctr-2 inactive | HEK293 MPD ctr 2-2 inactive | TRPC4/MOR mod inactive | TRPC4 ctr inh 2 inactive | TRPC6 inh conf inactive
CC(=O)N1N=C(c2ccccc2)OC12CCCC2	none
CCOC(=O)Cn1c(=N)n(CCOc2ccc3ccccc3c2)c2ccccc21	TRPC6 inhibitor -5.3 | HEK293 MPD ctr-2 inactive | HEK293 MPD ctr 2-2 inactive | TRPC4/MOR mod inactive | TRPC4 ctr inh 2 70% | TRPC6 inh conf 40% | TRPC6 act confirm inactive
CCN(CC)S(=O)(=O)c1ccc(NC(=O)CNC2CCCCC2)cc1	TRPC6 inhibitor -5.28 | HEK293 MPD ctr-2 inactive | HEK293 MPD ctr 2-2 inactive | TRPC4/MOR mod inactive | TRPC4 ctr inh 2 57.5% | TRPC6 inh conf 46.0% | TRPC6 act confirm inactive
Cc1oc(-c2ccc(Cl)cc2)nc1CN1CCC(C(=O)NCc2ccco2)CC1	TRPC4 inh -6, TRPC6 activator 12 | HEK293 MPD ctr-2 inactive | HEK293 MPD ctr 2-2 inactive | TRPC4/MOR mod 8.0% | TRPC4 ctr inh 2 72% | TRPC6 act confirm 122%
COC(=O)c1ccc(Oc2nc(C)cc(Oc3ccccc3)n2)cc1	TRPC6 inhibitor -7.8 | TRPC4 spec 2 inactive | TRPC4 spec 1.0% | HEK293 MPD ctr 2-1 inactive | HEK293 MPD ctr-1 1.6% | TRPC6 inh conf inactive | TRPC6 act confirm inactive
O=C(CCN1C(=O)c2ccccc2C1=O)Nc1ccccc1C(F)(F)F	TRPC6 inhibitor -7.3 | TRPC4 spec 2 inactive | TRPC4 spec inactive | HEK293 MPD ctr 2-1 inactive | HEK293 MPD ctr-1 inactive | TRPC6 inh conf inactive | TRPC6 act confirm inactive
O=C(OC1CCCCC1=O)c1cc(S(=O)(=O)N2CCOCC2)ccc1F (configuration not stated)	none
COc1cc(SC)ccc1C(=O)NCCCn1ccnc1	none
OC(COc1ccc2ccccc2c1Br)Cn1ccnc1 (configuration not stated)	none
COc1ccc(-c2c[n+]3c(n2-c2ccccc2)SCC3)cc1OC	none
COC(=O)c1ccc(Oc2cc(C)nc(NCc3ccccc3)n2)cc1	none
C[N+](C)(C)CC/C=C1/c2ccccc2CSc2ccccc21	TRPC6 inhibitor -5.5 | HEK293 MPD ctr-2 inactive | HEK293 MPD ctr 2-2 72% | TRPC4/MOR mod inactive | TRPC4 ctr inh 2 inactive | TRPC6 inh conf 82% | TRPC6 act confirm inactive
